Target: T1, Vascular endothelial growth factor A, long form (Homo sapiens, UniProt P15692)
T1 sequence (P15692 whole entry): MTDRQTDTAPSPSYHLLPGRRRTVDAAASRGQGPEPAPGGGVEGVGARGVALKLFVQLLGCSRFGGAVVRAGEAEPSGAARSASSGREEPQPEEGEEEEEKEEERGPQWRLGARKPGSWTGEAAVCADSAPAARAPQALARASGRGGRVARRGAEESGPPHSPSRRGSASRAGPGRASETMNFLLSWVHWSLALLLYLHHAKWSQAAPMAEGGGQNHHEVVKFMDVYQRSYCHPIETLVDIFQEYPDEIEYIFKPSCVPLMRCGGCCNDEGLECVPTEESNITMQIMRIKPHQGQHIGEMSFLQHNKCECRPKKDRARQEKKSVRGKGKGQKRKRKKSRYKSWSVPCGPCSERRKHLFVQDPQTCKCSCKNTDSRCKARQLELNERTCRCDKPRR
Assay: Binding affinity to VEGF by surface plasmon resonance-based solution affinity assay
Procedure, shortened: (§1)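 Dissociation constants (Kd) for ligand binding to FGF-1, FGF-2 and VEGF were determined by an SPR solution affinity assay. Some entries come from a single measurement only.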

| SMILES | Kd [µM] |
| --- | --- |
| CO[C@H]1O[C@H](CNC(=O)CN(C(C)=O)C2CCCCCCCCCCC2)[C@@H](OS(=O)(=O)O)[C@H](OS(=O)(=O)O)[C@@H]1OS(=O)(=O)O | 1200 |
| CO[C@H]1O[C@H](CNC(=O)CN(Cc2ccccc2)C(C)=O)[C@@H](OS(=O)(=O)O)[C@H](OS(=O)(=O)O)[C@@H]1OS(=O)(=O)O | 77 |
| CO[C@H]1O[C@H](CN=[N+]=[N-])[C@@H](OS(=O)(=O)O)[C@H](OS(=O)(=O)O)[C@@H]1OS(=O)(=O)O | 630 |
| CCN(CC(=O)NC[C@H]1O[C@H](OC)[C@@H](OS(=O)(=O)O)[C@@H](OS(=O)(=O)O)[C@@H]1OS(=O)(=O)O)C(=O)c1ccccc1 | 1100 |
| CCN(CC(=O)NC[C@H]1O[C@H](OC)[C@@H](OS(=O)(=O)O)[C@@H](OS(=O)(=O)O)[C@@H]1OS(=O)(=O)O)C(=O)CCCCC(=O)O | 104 |
| CCN(CC(=O)NC[C@H]1O[C@H](OC)[C@@H](OS(=O)(=O)O)[C@@H](OS(=O)(=O)O)[C@@H]1OS(=O)(=O)O)C(=O)COS(=O)(=O)O | 512 |
| CO[C@H]1O[C@H](CNC(=O)CN(CCc2ccccc2)C(C)=O)[C@@H](OS(=O)(=O)O)[C@H](OS(=O)(=O)O)[C@@H]1OS(=O)(=O)O | 109 |
| CCN(CC(=O)NC[C@H]1O[C@H](OC)[C@@H](OS(=O)(=O)O)[C@@H](OS(=O)(=O)O)[C@@H]1OS(=O)(=O)O)C(=O)CCCCCCCCCOS(=O)(=O)O | 545 |
| CO[C@H]1O[C@H](CNC(=O)CN(C(C)=O)c2ccccc2)[C@@H](OS(=O)(=O)O)[C@H](OS(=O)(=O)O)[C@@H]1OS(=O)(=O)O | 76 |

Next, values leading:

| Kd [µM] | SMILES |
| --- | --- |
| 50 | CCN(CC(=O)NCCO[C@H]1O[C@H](COS(=O)(=O)O)[C@@H](OS(=O)(=O)O)[C@H](OS(=O)(=O)O)[C@@H]1OS(=O)(=O)O)C(=O)CCCCCCCCCOS(=O)(=O)O |
| 402 | CC(=O)N(CC(=O)NCCO[C@H]1O[C@H](COS(=O)(=O)O)[C@@H](OS(=O)(=O)O)[C@H](OS(=O)(=O)O)[C@@H]1OS(=O)(=O)O)c1ccccc1 |
| 198 | CO[C@H]1O[C@H](COS(=O)(=O)O)[C@@H](OS(=O)(=O)O)[C@H](OS(=O)(=O)O)[C@@H]1OS(=O)(=O)O |
| 91 | O=C(CNC(=O)Cc1cccc(Cl)c1)NCCO[C@H]1O[C@H](COS(=O)(=O)O)[C@@H](OS(=O)(=O)O)[C@H](OS(=O)(=O)O)[C@@H]1OS(=O)(=O)O |

Target: Fibroblast growth factor 1 (Homo sapiens, UniProt P05230)
Sequence (P05230 whole entry): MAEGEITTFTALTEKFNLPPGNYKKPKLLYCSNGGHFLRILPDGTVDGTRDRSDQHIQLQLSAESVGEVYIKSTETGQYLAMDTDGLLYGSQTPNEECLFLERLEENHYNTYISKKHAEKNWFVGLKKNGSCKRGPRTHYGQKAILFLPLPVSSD
Assay: Binding affinity to FGF1 by surface plasmon resonance-based solution affinity assay
Procedure, shortened: as §1

| SMILES | Kd [µM] |
| --- | --- |
| CO[C@H]1O[C@H](CNC(=O)CN(C(C)=O)C2CCCCCCCCCCC2)[C@@H](OS(=O)(=O)O)[C@H](OS(=O)(=O)O)[C@@H]1OS(=O)(=O)O | 265 |
| CO[C@H]1O[C@H](CNC(=O)CN(Cc2ccccc2)C(C)=O)[C@@H](OS(=O)(=O)O)[C@H](OS(=O)(=O)O)[C@@H]1OS(=O)(=O)O | 140 |
| CO[C@H]1O[C@H](CN=[N+]=[N-])[C@@H](OS(=O)(=O)O)[C@H](OS(=O)(=O)O)[C@@H]1OS(=O)(=O)O | 343 |
| CCN(CC(=O)NC[C@H]1O[C@H](OC)[C@@H](OS(=O)(=O)O)[C@@H](OS(=O)(=O)O)[C@@H]1OS(=O)(=O)O)C(=O)c1ccccc1 | 366 |
| CCN(CC(=O)NC[C@H]1O[C@H](OC)[C@@H](OS(=O)(=O)O)[C@@H](OS(=O)(=O)O)[C@@H]1OS(=O)(=O)O)C(=O)CCCCC(=O)O | 160 |
| CCN(CC(=O)NC[C@H]1O[C@H](OC)[C@@H](OS(=O)(=O)O)[C@@H](OS(=O)(=O)O)[C@@H]1OS(=O)(=O)O)C(=O)COS(=O)(=O)O | 174 |
| CO[C@H]1O[C@H](CNC(=O)CN(CCc2ccccc2)C(C)=O)[C@@H](OS(=O)(=O)O)[C@H](OS(=O)(=O)O)[C@@H]1OS(=O)(=O)O | 224 |
| CCN(CC(=O)NC[C@H]1O[C@H](OC)[C@@H](OS(=O)(=O)O)[C@@H](OS(=O)(=O)O)[C@@H]1OS(=O)(=O)O)C(=O)CCCCCCCCCOS(=O)(=O)O | 111 |
| CO[C@H]1O[C@H](CNC(=O)CN(C(C)=O)c2ccccc2)[C@@H](OS(=O)(=O)O)[C@H](OS(=O)(=O)O)[C@@H]1OS(=O)(=O)O | 196 |

The next lines start with the values.

| Kd [µM] | SMILES |
| --- | --- |
| 20 | CCN(CC(=O)NCCO[C@H]1O[C@H](COS(=O)(=O)O)[C@@H](OS(=O)(=O)O)[C@H](OS(=O)(=O)O)[C@@H]1OS(=O)(=O)O)C(=O)CCCCCCCCCOS(=O)(=O)O |
| 97 | CC(=O)N(CC(=O)NCCO[C@H]1O[C@H](COS(=O)(=O)O)[C@@H](OS(=O)(=O)O)[C@H](OS(=O)(=O)O)[C@@H]1OS(=O)(=O)O)c1ccccc1 |
| 170 | O=C(CNC(=O)Cc1cccc(Cl)c1)NCCO[C@H]1O[C@H](COS(=O)(=O)O)[C@@H](OS(=O)(=O)O)[C@H](OS(=O)(=O)O)[C@@H]1OS(=O)(=O)O |

Target: Fibroblast growth factor 2 (Homo sapiens, UniProt P09038)
Sequence (P09038 143-288 limits assumed): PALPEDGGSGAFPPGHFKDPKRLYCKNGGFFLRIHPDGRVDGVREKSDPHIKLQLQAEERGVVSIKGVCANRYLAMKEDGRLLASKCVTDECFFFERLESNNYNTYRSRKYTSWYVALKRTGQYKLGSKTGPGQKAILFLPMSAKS
Assay: Binding affinity to FGF2 by surface plasmon resonance-based solution affinity assay
Procedure, shortened: as §1

| SMILES | Kd [µM] |
| --- | --- |
| CO[C@H]1O[C@H](CNC(=O)CN(C(C)=O)C2CCCCCCCCCCC2)[C@@H](OS(=O)(=O)O)[C@H](OS(=O)(=O)O)[C@@H]1OS(=O)(=O)O | 480 |
| CO[C@H]1O[C@H](CNC(=O)CN(Cc2ccccc2)C(C)=O)[C@@H](OS(=O)(=O)O)[C@H](OS(=O)(=O)O)[C@@H]1OS(=O)(=O)O | 192 |
| CO[C@H]1O[C@H](CN=[N+]=[N-])[C@@H](OS(=O)(=O)O)[C@H](OS(=O)(=O)O)[C@@H]1OS(=O)(=O)O | 210 |
| CCN(CC(=O)NC[C@H]1O[C@H](OC)[C@@H](OS(=O)(=O)O)[C@@H](OS(=O)(=O)O)[C@@H]1OS(=O)(=O)O)C(=O)c1ccccc1 | 480 |
| CCN(CC(=O)NC[C@H]1O[C@H](OC)[C@@H](OS(=O)(=O)O)[C@@H](OS(=O)(=O)O)[C@@H]1OS(=O)(=O)O)C(=O)CCCCC(=O)O | 480 |
| CO[C@H]1O[C@H](CNC(=O)CN(CCc2ccccc2)C(C)=O)[C@@H](OS(=O)(=O)O)[C@H](OS(=O)(=O)O)[C@@H]1OS(=O)(=O)O | 680 |
| CCN(CC(=O)NC[C@H]1O[C@H](OC)[C@@H](OS(=O)(=O)O)[C@@H](OS(=O)(=O)O)[C@@H]1OS(=O)(=O)O)C(=O)CCCCCCCCCOS(=O)(=O)O | 240 |
| CO[C@H]1O[C@H](CNC(=O)CN(C(C)=O)c2ccccc2)[C@@H](OS(=O)(=O)O)[C@H](OS(=O)(=O)O)[C@@H]1OS(=O)(=O)O | 480 |

Further lines, results first:

| Kd [µM] | SMILES |
| --- | --- |
| 157 | CCN(CC(=O)NCCO[C@H]1O[C@H](COS(=O)(=O)O)[C@@H](OS(=O)(=O)O)[C@H](OS(=O)(=O)O)[C@@H]1OS(=O)(=O)O)C(=O)CCCCCCCCCOS(=O)(=O)O |
| 240 | CC(=O)N(CC(=O)NCCO[C@H]1O[C@H](COS(=O)(=O)O)[C@@H](OS(=O)(=O)O)[C@H](OS(=O)(=O)O)[C@@H]1OS(=O)(=O)O)c1ccccc1 |
| 837 | O=C(CNC(=O)Cc1cccc(Cl)c1)NCCO[C@H]1O[C@H](COS(=O)(=O)O)[C@@H](OS(=O)(=O)O)[C@H](OS(=O)(=O)O)[C@@H]1OS(=O)(=O)O |

Reference: ChEMBL document CHEMBL2086261, “A focused sulfated glycoconjugate Ugi library for probing heparan sulfate-binding angiogenic growth factors” (Bioorg Med Chem Lett, 2012)
